The values below come from ChEMBL document CHEMBL5576140, “Computational Design of Pore-Forming Peptides with Potent Antimicrobial and Anticancer Activities” (J Med Chem, 2024).

pIC50: −log10 of the molar value.

Series [1] can be described thus: Hemolytic activity against human RBC incubated for 1 hr by microplate reader analysis. The series is classed as toxicity, cell-based, Erythrocyte. The note with it: red blood cells (erythrocytes). A digest of the protocol: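 Human red blood cells exposed to peptides up to 50 μM; hemolysis measured, IC50 derived where reached.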
A further series deals with Escherichia coli. Briefly: Antimicrobial activity against Escherichia coli TOP10 incubated for 24 hrs by broth microdilution assay. The series is classed as functional.
The test system of a further series is Staphylococcus carnosus. Put plainly: Antimicrobial activity against Staphylococcus carnosus CCM 4838T incubated for 24 hrs by broth microdilution assay. The series is classed as functional.
The subject of series [2] is Staphylococcus aureus. Put plainly: Antimicrobial activity against Staphylococcus aureus NE163 harboring single transposon insertion mutation in aureolysin at 30 uM incubated for 18 hrs relative to control. The series is classed as functional. The method in brief: (§1)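 CA-MRSA USA300 LAC derivative JE2 and single transposon insertion mutants derived from JE2, each lacking an extracellular protease gene, were exposed to peptides up to 30 μM. The read-out was percent growth inhibition. Peptides were dissolved in PBS, and tests were run in triplicate.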

The test system of series [3] is Staphylococcus aureus. Briefly: Antimicrobial activity against Staphylococcus aureus NE1506 harboring single transposon insertion mutation in V8 protease at 30 uM incubated for 18 hrs relative to control. The series is classed as functional. A digest of the protocol: as §1
Series [4] concerns Staphylococcus aureus. Put plainly: Antimicrobial activity against Staphylococcus aureus NE1740 harboring single transposon insertion mutation in staphopain A at 30 uM incubated for 18 hrs relative to control. The series is classed as functional. A digest of the protocol: as §1
Series [5] has as its system Staphylococcus aureus. Briefly: Antimicrobial activity against Staphylococcus aureus NE934 harboring single transposon insertion mutation in staphopain B at 30 uM incubated for 18 hrs relative to control. The series is classed as functional. A digest of the protocol:
as §1

Series [6] is described as follows: Stability in simulated pore POPC lipid bilayer membrane. The series is classed as physicochemical. The method in brief:
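Coarse-grained MD with the "scaled" Martini force field, peptides in POPC membrane, 51 μs. Counts transmembrane peptides at 51 μs. Water beads within 2 nm vertically of membrane centre and peptide–peptide interaction energy averaged over 48–51 μs. Contacts (salt bridge or stacking) scored below 0.8 nm and called stable if present ≥50% of the time.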

Series [7] is described as follows: Toxicity against reconstructed human skin model assessed as irritation at 50 uM incubated for 1 hr followed by compound washout measured after 42 hrs by MTT assay. The series is classed as tissue-based, Skin of body. A digest of the protocol: (§2)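 Reconstructed human epidermis with stratum corneum, per OECD TG 439 skin irritation guideline. Tissues exposed 1 h to peptide at 50 μM, then 42 h post-treatment incubation. Viability read by MTT. Controls were SDS and melittin.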

Series [8] can be described thus: Toxicity against reconstructed human skin model assessed as tissue viability at 50 uM incubated for 1 hr followed by compound washout measured after 42 hrs by MTT assay. The series is classed as tissue-based, Skin of body. The note with it: read-out: Activity. The method in brief:
as §2

The subject of a further series is SUD4. Put plainly: Anti-cancer activity against human SU-DHL-4 cells incubated for 24 hrs by WST assay. The series is classed as functional, cell-based. The note with it: SU-DHL-4, 24 h.

On to H-KKKKLKKILKKLWQWINQLDNQLQDIKQNK-NH2, for which, in series [1], the 50% inhibitory concentration (IC50) at 1 h is > 50 µM.

Take H-RRRRLKKILKKLFQFINQLDNQLQDIRQNR-NH2: in [1], half-maximal inhibition (IC50 at 1 h) was put at 6.9 µM. This lies in the single-digit micromolar range.

For the compound H-KKKKVKKVVKKVFQFVNQVDNQVQDVKQNK-NH2, the MIC against Escherichia coli and in the series on Staphylococcus carnosus was > 50 µM each time. The inhibition at 30 µM in the series with Staphylococcus aureus [2], in the series with Staphylococcus aureus [3], with Staphylococcus aureus [4] and in the series on Staphylococcus aureus [5] was < 45% each time.

On to H-KKKKIKKIIKKIFQFINQIDNQIQDIKQNK-NH2, for which the MIC against Staphylococcus carnosus is > 50 µM. Also, the inhibition at 30 µM with Staphylococcus aureus [2], with Staphylococcus aureus [3], in the series on Staphylococcus aureus [4] and in the series on Staphylococcus aureus [5] was < 45% each time.

H-KKKKLKKILKKLFQFINQLENQLQEIKQNK-NH2: the half-inhibitory concentration (IC50) at 1 h in [1] was > 50 µM.

For the compound H-KKKKMKKMMKKMFQFMNQMDNQMQDMKQNK-NH2, the MIC in the series on Escherichia coli is > 50 µM. Also, the inhibition at 30 µM in the series with Staphylococcus aureus [2], in the series with Staphylococcus aureus [3], in the series with Staphylococcus aureus [4] and with Staphylococcus aureus [5] was < 45% in each case.

Turning to H-KKKKLKKLLKKLFQFLNQLDNQLQDLKQNK-NH2, the inhibition at 30 µM with Staphylococcus aureus [2], in the series with Staphylococcus aureus [3], with Staphylococcus aureus [4] and with Staphylococcus aureus [5] was < 45% in each case.

For the compound H-KKKKLKKILKKLFQFINQLDNQLQDIKQNK-OH, in series [1], the IC50 at 1 h is > 50 µM.

Turning to H-KKKKLKKILKKLFQFIDQLINDLQNIKKKK-NH2, the 50% inhibitory concentration (IC50) at 1 h in series [1] was > 50 µM.

Compound H-KKKKLRRILRRLFQFINQLDNQLQDIKQNK-NH2 came in with an IC50 at 1 h in series [1] of 49 µM.

As for H-KKKKLKKILKKLFQFINQLDNQLQDFKQNK-OH, in [6], the Stability result is “Stable”. Also, in series [1], the IC50 at 1 h was > 50 µM.

Consider `CC1(C)S[C@@H]2[C@H](NC(=O)[C@H](N)c3ccccc3)C(=O)N2[C@H]1C(=O)O` [AMPICILLIN], for which the IC50 at 1 h in series [1] was determined as 0.9 µM. That is a sub-micromolar value.

Regarding H-KKKKLKKILKKLFQFIQQLDQQLQDIKQQK-NH2, in [1], the IC50 at 1 h was > 50 µM. Further, the inhibition at 30 µM in the series with Staphylococcus aureus [2], in the series with Staphylococcus aureus [3], in the series on Staphylococcus aureus [4] and in the series on Staphylococcus aureus [5] was < 45% throughout. Moreover, the Activity result in series [7] is on record as “Non-Toxic”. In addition, the viability at 1 h, 50 µM in series [8] was determined as 100%.

Take H-KKKKLKKILKKLFSFISSLDSSLSDIKSSK-NH2: the Stability entry in series [6] is listed as “Stable”. The inhibition at 30 µM in the series with Staphylococcus aureus [2], in the series on Staphylococcus aureus [3], in the series on Staphylococcus aureus [4] and in the series on Staphylococcus aureus [5] was < 45% each time.

On to H-KNQNLDDILNQLFQFINQLKNQLQKIKKKK-NH2, for which, in the series with Escherichia coli, the MIC is > 50 µM.

For the compound H-KKKKLKKILKKLFNFINNLDNNLNDIKNNK-NH2, the inhibition at 30 µM in the series on Staphylococcus aureus [2], in the series on Staphylococcus aureus [3], in the series with Staphylococcus aureus [4] and with Staphylococcus aureus [5] was < 45% in each case.

In the case of H-KKKKAKKAAKKAFQFANQADNQAQDAKQNK-NH2, the minimal inhibitory concentration (MIC) against Escherichia coli and in the series on Staphylococcus carnosus was > 50 µM each time. The inhibition at 30 µM in the series with Staphylococcus aureus [2], in the series on Staphylococcus aureus [3], with Staphylococcus aureus [4] and in the series with Staphylococcus aureus [5] was < 45% each time.

For `CC[C@H](C)[C@H](NC(=O)CN)C(=O)NCC(=O)N[C@@H](C)C(=O)N[C@H](C(=O)N[C@@H](CC(C)C)C(=O)N[C@@H](CCCCN)C(=O)N[C@H](C(=O)N[C@@H](CC(C)C)C(=O)N[C@H](C(=O)N[C@H](C(=O)NCC(=O)N[C@@H](CC(C)C)C(=O)N1CCC[C@H]1C(=O)N[C@@H](C)C(=O)N[C@@H](CC(C)C)C(=O)N[C@H](C(=O)N[C@@H](CO)C(=O)N[C@@H](Cc1c[nH]c2ccccc12)C(=O)N[C@H](C(=O)N[C@@H](CCCCN)C(=O)N[C@@H](CCCNC(=N)N)C(=O)N[C@@H](CCCCN)C(=O)N[C@@H](CCCNC(=N)N)C(=O)N[C@@H](CCC(N)=O)C(=O)N[C@@H](CCC(N)=O)C(N)=O)[C@@H](C)CC)[C@@H](C)CC)[C@@H](C)O)[C@@H](C)O)C(C)C)C(C)C` [MELITTIN], in the series with SUD4, the pIC50 was ≥ 5.30.
